{"source": "ChEMBL document CHEMBL4190394", "about": "“Discovery of Novel Pazopanib-Based HDAC and VEGFR Dual Inhibitors Targeting Cancer Epigenetics and Angiogenesis Simultaneously” (J Med Chem, 2018)", "key": {"[1]": {"assay": "MRT (0 to t) in Sprague-Dawley rat at 10 mg/kg, po by LC-MS/MS analysis", "format": "ADME, organism-based", "conditions": "in vivo", "how_it_was_run": "(§1)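 Sprague–Dawley rats (N = 6) dosed with the hydrochloride salt, 2 mg/kg IV or 10 mg/kg PO. Jugular vein blood drawn at set time points and kept on ice. Plasma separated by centrifugation, stored at -80 °C, and quantified by LC-MS/MS.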"}, "[2]": {"assay": "Cmax in Sprague-Dawley rat at 10 mg/kg, po by LC-MS/MS analysis", "format": "ADME, organism-based", "design": "dose 10 mg/kg, route oral", "conditions": "in vivo", "how_it_was_run": "as §1"}, "[3]": {"molecular_target": "Vascular endothelial growth factor receptor 3 (Homo sapiens, UniProt P35916)", "sequence (P35916 whole entry)": "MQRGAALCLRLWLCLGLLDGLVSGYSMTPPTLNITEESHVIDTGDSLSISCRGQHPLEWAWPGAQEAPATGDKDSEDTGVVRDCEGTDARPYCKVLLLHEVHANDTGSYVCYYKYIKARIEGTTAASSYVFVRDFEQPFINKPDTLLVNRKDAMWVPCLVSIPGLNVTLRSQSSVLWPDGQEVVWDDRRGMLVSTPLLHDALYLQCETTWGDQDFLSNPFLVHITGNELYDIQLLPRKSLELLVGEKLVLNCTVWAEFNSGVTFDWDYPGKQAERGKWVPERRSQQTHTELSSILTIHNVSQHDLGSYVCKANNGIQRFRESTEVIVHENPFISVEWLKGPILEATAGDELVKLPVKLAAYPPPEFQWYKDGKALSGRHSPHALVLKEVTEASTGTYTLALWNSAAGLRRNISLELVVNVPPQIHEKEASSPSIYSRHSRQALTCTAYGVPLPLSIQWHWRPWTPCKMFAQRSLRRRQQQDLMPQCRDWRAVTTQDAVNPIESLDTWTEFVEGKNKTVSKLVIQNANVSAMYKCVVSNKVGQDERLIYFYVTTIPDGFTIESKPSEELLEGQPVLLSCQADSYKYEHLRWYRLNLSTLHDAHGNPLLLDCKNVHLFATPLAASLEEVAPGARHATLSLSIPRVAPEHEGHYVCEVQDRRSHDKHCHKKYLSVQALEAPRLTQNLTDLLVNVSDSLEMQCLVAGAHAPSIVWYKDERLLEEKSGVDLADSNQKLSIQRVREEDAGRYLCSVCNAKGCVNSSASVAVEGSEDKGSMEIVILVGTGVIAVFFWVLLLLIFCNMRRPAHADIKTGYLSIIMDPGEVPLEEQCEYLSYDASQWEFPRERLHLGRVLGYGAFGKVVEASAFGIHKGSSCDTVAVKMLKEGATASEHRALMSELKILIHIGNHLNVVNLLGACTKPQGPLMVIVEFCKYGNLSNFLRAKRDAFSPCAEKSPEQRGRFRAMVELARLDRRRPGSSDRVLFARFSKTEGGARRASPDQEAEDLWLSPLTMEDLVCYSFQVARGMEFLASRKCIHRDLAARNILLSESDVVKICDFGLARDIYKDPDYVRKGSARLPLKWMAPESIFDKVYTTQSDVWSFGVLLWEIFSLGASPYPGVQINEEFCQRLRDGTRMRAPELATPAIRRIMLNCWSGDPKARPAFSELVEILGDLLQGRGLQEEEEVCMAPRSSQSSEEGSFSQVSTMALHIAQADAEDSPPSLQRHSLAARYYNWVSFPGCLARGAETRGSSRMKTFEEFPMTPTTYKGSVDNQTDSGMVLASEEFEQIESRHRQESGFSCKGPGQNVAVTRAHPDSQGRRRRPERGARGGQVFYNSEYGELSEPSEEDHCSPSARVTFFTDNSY", "assay": "Inhibition of VEGFR-3 (unknown origin) after 40 mins by kinase-Glo assay"}, "HUVEC [4]": {"system": "HUVEC", "assay": "Antiangiogenic activity in human HUVEC cells assessed as reduction in capillary-like tubular network formation at 0.1 uM after 6 hrs by phase-contrast microscopy", "format": "functional, cell-based", "how_it_was_run": "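HUVECs trypsinized and seeded at 40000/well on Matrigel polymerized 0.5 h at 37 °C. Cells held 6 h at 37 °C in M199 with 5% FBS, with compound or DMSO. Tube formation viewed and photographed by phase-contrast microscopy at 200 magnification. Three independent experiments.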"}, "[5]": {"assay": "Cmax in Sprague-Dawley rat at 2 mg/kg, iv by LC-MS/MS analysis", "format": "ADME, organism-based", "design": "dose 2 mg/kg, route intravenous", "conditions": "in vivo", "how_it_was_run": "as §1"}, "ACHN": {"system": "ACHN", "assay": "Antiproliferative activity against human ACHN cells after 72 hrs by MTT assay", "format": "functional, cell-based"}, "HT-29 [6]": {"system": "HT-29", "assay": "Antitumor activity against human HT-29 cells xenografted in BALB/c nu mouse assessed as tumor growth inhibition at 50 mg/kg, po administered for 25 consecutive days measured every 3 days during compound dosing relative to control", "format": "functional", "conditions": "HT-29, po, read-out: TGI", "how_it_was_run": "(§2)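 HT-29 cells (1×10^7) implanted s.c. in right flank of male BALB/c-nu mice aged 5–6 weeks. At about 100 mm³ (day 10), mice randomized 6 per group and dosed orally for 25 consecutive days. Controls received PBS with 5% DMSO. T/C is mean RTV (Vt/V0) treated over control. TGI taken from final tumor weights. Student's two-tailed t test.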"}, "K562": {"system": "K562", "assay": "Antiproliferative activity against human K562 cells after 72 hrs by MTT assay", "format": "functional, cell-based", "conditions": "K562, 72 h"}, "HT-29 [7]": {"system": "HT-29", "assay": "Antitumor activity against human HT-29 cells xenografted in BALB/c nu mouse assessed as tumor growth level at 50 mg/kg, po administered for 25 consecutive days measured every 3 days during compound dosing relative to control", "format": "functional", "how_it_was_run": "as §2"}, "[8]": {"assay": "Half life in Sprague-Dawley rat at 10 mg/kg, po by LC-MS/MS analysis", "format": "ADME, organism-based", "conditions": "in vivo", "how_it_was_run": "as §1"}, "HEL": {"system": "HEL", "assay": "Antiproliferative activity against human HEL cells after 72 hrs by MTT assay", "format": "functional, cell-based"}, "[9]": {"assay": "Half life in Sprague-Dawley rat at 2 mg/kg, iv by LC-MS/MS analysis", "format": "ADME, organism-based", "conditions": "in vivo", "how_it_was_run": "as §1"}, "Histone deacetylase 2": {"molecular_target": "Histone deacetylase 2 (Homo sapiens, UniProt Q92769)", "sequence (Q92769 whole entry)": "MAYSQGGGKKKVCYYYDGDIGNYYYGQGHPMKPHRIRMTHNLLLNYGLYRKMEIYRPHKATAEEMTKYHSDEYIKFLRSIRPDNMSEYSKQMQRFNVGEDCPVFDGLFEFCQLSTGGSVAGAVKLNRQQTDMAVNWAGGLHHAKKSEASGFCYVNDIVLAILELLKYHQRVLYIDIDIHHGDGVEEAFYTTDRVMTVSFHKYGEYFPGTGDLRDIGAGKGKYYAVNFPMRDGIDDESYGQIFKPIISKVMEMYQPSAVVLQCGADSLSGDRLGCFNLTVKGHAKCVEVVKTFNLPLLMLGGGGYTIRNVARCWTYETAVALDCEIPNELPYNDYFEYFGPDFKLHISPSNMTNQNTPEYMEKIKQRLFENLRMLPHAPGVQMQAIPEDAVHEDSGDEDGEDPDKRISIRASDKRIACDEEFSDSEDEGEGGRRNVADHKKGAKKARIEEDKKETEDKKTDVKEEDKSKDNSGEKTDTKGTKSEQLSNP"}, "Mus musculus [10]": {"system": "Mus musculus", "assay": "Hepatotoxicity in nu BALB/c mouse xenografted with human HT-29 cells at 50 mg/kg , po administered for 25 consecutive days by macroscopic analysis", "format": "toxicity, organism-based", "conditions": "in vivo", "how_it_was_run": "(§3)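 HT-29 xenografted male BALB/c-nu mice dosed orally for 25 days, with PBS (5% DMSO) controls. After treatment mice were sacrificed and dissected, and internal organ injury was examined macroscopically.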"}, "[11]": {"molecular_target": "Vascular endothelial growth factor receptor 2 (Homo sapiens, UniProt P35968)", "sequence (P35968 whole entry)": "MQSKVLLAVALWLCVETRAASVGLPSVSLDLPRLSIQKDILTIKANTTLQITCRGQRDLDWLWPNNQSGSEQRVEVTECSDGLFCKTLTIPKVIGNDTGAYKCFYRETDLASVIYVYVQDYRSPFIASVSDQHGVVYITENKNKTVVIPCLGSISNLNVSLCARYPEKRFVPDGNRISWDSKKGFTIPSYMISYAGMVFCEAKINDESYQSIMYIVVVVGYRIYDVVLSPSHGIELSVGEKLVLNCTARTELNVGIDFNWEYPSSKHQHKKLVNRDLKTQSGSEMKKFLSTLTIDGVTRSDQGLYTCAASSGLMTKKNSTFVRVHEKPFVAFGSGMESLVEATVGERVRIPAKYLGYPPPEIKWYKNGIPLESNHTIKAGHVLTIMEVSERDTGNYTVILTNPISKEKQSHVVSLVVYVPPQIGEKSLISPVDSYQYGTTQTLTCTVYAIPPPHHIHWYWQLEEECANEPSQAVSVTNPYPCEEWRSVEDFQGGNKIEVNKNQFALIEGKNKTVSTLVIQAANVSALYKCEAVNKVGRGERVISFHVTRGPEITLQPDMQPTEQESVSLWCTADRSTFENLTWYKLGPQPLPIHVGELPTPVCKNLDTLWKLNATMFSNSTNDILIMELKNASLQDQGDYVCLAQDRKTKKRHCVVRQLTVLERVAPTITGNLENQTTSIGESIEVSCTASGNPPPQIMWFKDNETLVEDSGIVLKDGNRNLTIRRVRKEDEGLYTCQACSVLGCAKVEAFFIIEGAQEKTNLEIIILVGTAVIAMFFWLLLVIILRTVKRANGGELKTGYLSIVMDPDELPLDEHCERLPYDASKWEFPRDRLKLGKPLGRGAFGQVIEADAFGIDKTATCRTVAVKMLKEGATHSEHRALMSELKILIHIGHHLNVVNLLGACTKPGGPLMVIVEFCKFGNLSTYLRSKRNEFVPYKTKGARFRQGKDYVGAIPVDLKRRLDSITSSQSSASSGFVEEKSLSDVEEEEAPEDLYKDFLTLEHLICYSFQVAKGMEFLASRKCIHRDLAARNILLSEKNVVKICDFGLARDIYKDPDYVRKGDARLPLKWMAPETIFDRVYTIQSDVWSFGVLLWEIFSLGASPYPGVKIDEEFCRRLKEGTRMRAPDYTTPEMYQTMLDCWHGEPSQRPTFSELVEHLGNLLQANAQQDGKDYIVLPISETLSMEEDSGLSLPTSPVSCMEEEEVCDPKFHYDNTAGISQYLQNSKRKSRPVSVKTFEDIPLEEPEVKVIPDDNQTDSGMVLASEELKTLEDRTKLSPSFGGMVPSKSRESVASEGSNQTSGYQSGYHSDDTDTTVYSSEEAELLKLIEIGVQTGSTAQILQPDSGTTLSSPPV", "assay": "Inhibition of VEGFR-2 (unknown origin) at 0.2 uM after 40 mins by kinase-Glo assay relative to control", "how_it_was_run": "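VEGFR-2 tested at a single 200 nM concentration in a Kinase-Glo assay. Compound, kinase, substrate and ATP incubated 40 min at room temperature, then Kinase-Glo reagent added for 15 min and luminescence read. Inhibition rate reported. Replicates n ≥ 2.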"}, "Mus musculus [12]": {"system": "Mus musculus", "assay": "Toxicity in nu BALB/c mouse spleen xenografted with human HT-29 cells at 50 mg/kg , po administered for 25 consecutive days by macroscopic analysis", "format": "organism-based", "conditions": "in vivo", "how_it_was_run": "as §3"}, "[13]": {"assay": "AUC (0 to t) in Sprague-Dawley rat at 2 mg/kg, iv by LC-MS/MS analysis", "format": "ADME, organism-based", "conditions": "in vivo", "how_it_was_run": "as §1"}, "[14]": {"assay": "AUC (0 to t) in Sprague-Dawley rat at 10 mg/kg, po by LC-MS/MS analysis", "format": "ADME, organism-based", "conditions": "in vivo"}, "[15]": {"assay": "Tmax in Sprague-Dawley rat at 10 mg/kg, po by LC-MS/MS analysis", "format": "ADME, organism-based", "conditions": "in vivo", "how_it_was_run": "as §1"}, "AGS": {"system": "AGS", "assay": "Antiproliferative activity against human AGS cells after 72 hrs by MTT assay", "format": "functional, cell-based"}, "[16]": {"assay": "Tmax in Sprague-Dawley rat at 2 mg/kg, iv by LC-MS/MS analysis", "format": "ADME, organism-based", "conditions": "in vivo", "how_it_was_run": "as §1"}, "KG-1": {"system": "KG-1", "assay": "Antiproliferative activity against human KG1 cells after 72 hrs by MTT assay", "format": "functional, cell-based", "conditions": "KG-1, 72 h"}, "MDA-MB-231": {"system": "MDA-MB-231", "assay": "Antiproliferative activity against human MDA-MB-231 cells after 72 hrs by MTT assay", "format": "functional, cell-based", "conditions": "MDA-MB-231, 72 h"}, "[17]": {"assay": "MRT (0 to t) in Sprague-Dawley rat at 2 mg/kg, iv by LC-MS/MS analysis", "format": "ADME, organism-based", "conditions": "in vivo", "how_it_was_run": "as §1"}, "HT-29 [18]": {"system": "HT-29", "assay": "Antiproliferative activity against human HT-29 cells after 72 hrs by MTT assay", "format": "functional, cell-based", "conditions": "HT-29, 72 h"}, "Mus musculus [19]": {"system": "Mus musculus", "assay": "Toxicity in nu BALB/c mouse xenografted with human HT-29 cells assessed as reduction in body weight at 50 mg/kg , po administered for 25 consecutive days measured every day during compound dosing", "format": "organism-based", "conditions": "in vivo"}, "[20]": {"assay": "Oral bioavailability in Sprague-Dawley rat at 10 mg/kg by LC-MS/MS analysis", "format": "ADME, organism-based", "conditions": "in vivo", "how_it_was_run": "as §1"}, "[21]": {"molecular_target": "Fibroblast growth factor receptor 1 (Homo sapiens, UniProt P11362)", "assay": "Inhibition of FGFR1 (unknown origin) after 40 mins by kinase-Glo assay"}, "[22]": {"molecular_target": "Macrophage colony-stimulating factor 1 receptor (Homo sapiens, UniProt P07333)", "assay": "Inhibition of C-fms (unknown origin) after 40 mins by kinase-Glo assay"}, "Histone deacetylase 3": {"molecular_target": "Histone deacetylase 3 (Homo sapiens, UniProt O15379)", "sequence (O15379 whole entry)": "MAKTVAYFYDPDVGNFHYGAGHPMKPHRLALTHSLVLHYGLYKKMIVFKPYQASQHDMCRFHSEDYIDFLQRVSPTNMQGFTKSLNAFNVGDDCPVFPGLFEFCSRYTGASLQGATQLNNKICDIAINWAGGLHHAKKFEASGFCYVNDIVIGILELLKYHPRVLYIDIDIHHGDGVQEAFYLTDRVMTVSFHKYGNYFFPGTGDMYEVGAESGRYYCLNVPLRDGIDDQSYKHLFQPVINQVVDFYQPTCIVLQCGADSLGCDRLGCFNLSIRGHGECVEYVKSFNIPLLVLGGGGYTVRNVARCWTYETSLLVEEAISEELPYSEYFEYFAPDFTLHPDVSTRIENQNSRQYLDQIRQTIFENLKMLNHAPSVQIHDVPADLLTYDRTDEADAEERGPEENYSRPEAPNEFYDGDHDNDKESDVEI"}, "[23]": {"assay": "Clearance in Sprague-Dawley rat at 2 mg/kg, iv by LC-MS/MS analysis", "format": "ADME, organism-based", "conditions": "in vivo", "how_it_was_run": "as §1"}, "HUVEC [24]": {"system": "HUVEC", "assay": "Cytotoxicity activity against HUVEC after 72 hrs by MTT assay", "format": "cell-based", "conditions": "Homo sapiens", "how_it_was_run": "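HUVECs kept in RPMI1640 with 10% FBS at 37 °C, 5% CO2. Cells seeded the day before, grown 12 h, then exposed to a range of compound concentrations for 72 h. Then 0.5% MTT added for 4 h, formazan dissolved in DMSO, and absorbance read at 570 nm.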"}, "Histone deacetylase": {"molecular_target": "Histone deacetylase", "format": "protein assay, Homo sapiens"}, "[25]": {"molecular_target": "Vascular endothelial growth factor receptor 1 (Homo sapiens, UniProt P17948)", "sequence (P17948 whole entry)": "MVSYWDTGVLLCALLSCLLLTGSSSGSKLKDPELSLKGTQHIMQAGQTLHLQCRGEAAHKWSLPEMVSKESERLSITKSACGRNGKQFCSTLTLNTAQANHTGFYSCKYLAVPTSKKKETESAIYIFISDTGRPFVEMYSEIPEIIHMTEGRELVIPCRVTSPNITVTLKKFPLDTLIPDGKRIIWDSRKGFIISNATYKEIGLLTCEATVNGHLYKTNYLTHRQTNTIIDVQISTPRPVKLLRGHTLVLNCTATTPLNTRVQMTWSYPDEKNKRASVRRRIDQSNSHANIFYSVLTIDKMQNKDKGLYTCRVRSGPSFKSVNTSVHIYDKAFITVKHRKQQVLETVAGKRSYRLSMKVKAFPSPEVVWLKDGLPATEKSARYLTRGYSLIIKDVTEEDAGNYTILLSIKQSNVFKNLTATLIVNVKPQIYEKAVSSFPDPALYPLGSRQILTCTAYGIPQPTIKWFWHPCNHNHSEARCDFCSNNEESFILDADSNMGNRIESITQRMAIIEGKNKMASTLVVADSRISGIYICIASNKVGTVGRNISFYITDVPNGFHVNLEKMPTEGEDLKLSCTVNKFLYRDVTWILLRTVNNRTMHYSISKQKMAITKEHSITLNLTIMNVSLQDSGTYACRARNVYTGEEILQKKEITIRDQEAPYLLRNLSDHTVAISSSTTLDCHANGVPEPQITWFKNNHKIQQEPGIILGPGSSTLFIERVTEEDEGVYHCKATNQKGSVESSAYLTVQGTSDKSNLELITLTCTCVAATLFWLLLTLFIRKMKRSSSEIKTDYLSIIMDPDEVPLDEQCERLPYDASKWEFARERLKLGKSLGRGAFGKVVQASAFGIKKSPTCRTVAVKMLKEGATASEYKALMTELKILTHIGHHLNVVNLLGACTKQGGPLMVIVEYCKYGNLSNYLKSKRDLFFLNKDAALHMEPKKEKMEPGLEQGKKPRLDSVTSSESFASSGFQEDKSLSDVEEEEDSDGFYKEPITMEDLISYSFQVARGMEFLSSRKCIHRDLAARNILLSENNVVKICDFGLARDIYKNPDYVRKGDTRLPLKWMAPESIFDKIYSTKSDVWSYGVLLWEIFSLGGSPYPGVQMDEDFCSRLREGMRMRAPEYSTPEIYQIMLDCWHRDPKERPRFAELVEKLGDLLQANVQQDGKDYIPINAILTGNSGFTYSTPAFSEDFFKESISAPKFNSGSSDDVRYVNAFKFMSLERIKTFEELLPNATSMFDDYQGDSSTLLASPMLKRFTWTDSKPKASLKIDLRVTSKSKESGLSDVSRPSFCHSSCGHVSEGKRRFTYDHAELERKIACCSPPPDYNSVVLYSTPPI", "assay": "Inhibition of VEGFR-1 (unknown origin) after 40 mins by kinase-Glo assay", "how_it_was_run": "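Kinase-Glo luminescent assay run by a contract lab. Compound, kinase, substrate and ATP diluted in kinase buffer and incubated 40 min at room temperature. IC50 obtained by nonlinear regression of normalized dose–response.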"}, "[26]": {"assay": "Apparent volume of distribution in Sprague-Dawley rat at 2 mg/kg, iv by LC-MS/MS analysis", "format": "ADME, organism-based", "conditions": "in vivo, read-out: Vz", "how_it_was_run": "as §1"}}, "note": "Calls of active or inactive are those of the source. The rule behind the calls is not given here.", "data": [{"smiles": "Cc1c2ccc(N(C)c3ccnc(Nc4ccc(C(=O)Nc5ccccc5N)cc4)n3)cc2nn1C", "values": [{"measurement": "MRT last", "setting": "[1]", "result": 2.54, "unit": "h"}, {"measurement": "Cmax", "setting": "[2]", "result": 3240, "unit": "ng/mL"}, {"measurement": "IC50", "setting": "[3]", "result": 46, "unit": "nM"}, {"measurement": "Activity", "setting": "HUVEC [4]", "result": "Active"}, {"measurement": "Cmax", "setting": "[5]", "result": 2780, "unit": "ng/mL"}, {"measurement": "IC50", "setting": "ACHN", "result": "> 5000", "unit": "nM"}, {"measurement": "inhibition in vivo at 50 mg/kg", "setting": "HT-29 [6]", "result": 40, "unit": "%"}, {"measurement": "IC50", "setting": "K562", "result": 1820, "unit": "nM"}, {"measurement": "T/C", "setting": "HT-29 [7]", "result": 65, "unit": "%"}, {"measurement": "half-life", "setting": "[8]", "result": 2.1, "unit": "h"}, {"measurement": "IC50", "setting": "HEL", "result": 1520, "unit": "nM"}, {"measurement": "half-life", "setting": "[9]", "result": 1.64, "unit": "h"}, {"measurement": "IC50", "setting": "Histone deacetylase 2", "result": 910, "unit": "nM"}, {"measurement": "Activity", "setting": "Mus musculus [10]", "result": "Non-Toxic"}, {"measurement": "inhibition", "setting": "[11]", "result": 100, "unit": "%"}, {"measurement": "Activity", "setting": "Mus musculus [12]", "result": "Non-Toxic"}, {"measurement": "AUC(0-t)", "setting": "[13]", "result": 2380, "unit": "ng·h/mL"}, {"measurement": "AUC(0-t)", "setting": "[14]", "result": 8570, "unit": "ng·h/mL"}, {"measurement": "Tmax", "setting": "[15]", "result": 0.5, "unit": "h"}, {"measurement": "IC50", "setting": "AGS", "result": "> 5000", "unit": "nM"}, {"measurement": "Tmax", "setting": "[16]", "result": 4.8, "unit": "min"}, {"measurement": "IC50", "setting": "KG-1", "result": 670, "unit": "nM"}, {"measurement": "IC50", "setting": "MDA-MB-231", "result": 3740, "unit": "nM"}, {"measurement": "MRT last", "setting": "[17]", "result": 1.13, "unit": "h"}, {"measurement": "IC50", "setting": "HT-29 [18]", "result": 1070, "unit": "nM"}, {"measurement": "Activity", "setting": "Mus musculus [19]", "result": "Non-Toxic"}, {"measurement": "bioavailability", "setting": "[20]", "result": 72, "unit": "%"}, {"measurement": "IC50", "setting": "[21]", "result": 192, "unit": "nM"}, {"measurement": "IC50", "setting": "[22]", "result": 351, "unit": "nM"}, {"measurement": "IC50", "setting": "Histone deacetylase 3", "result": 430, "unit": "nM"}, {"measurement": "clearance", "setting": "[23]", "result": 14.6, "unit": "mL/min/kg"}, {"measurement": "IC50", "setting": "HUVEC [24]", "result": 16000, "unit": "nM"}, {"measurement": "IC50", "setting": "Histone deacetylase", "result": 4600, "unit": "nM"}, {"measurement": "IC50", "setting": "[25]", "result": 22, "unit": "nM"}, {"measurement": "Vd", "setting": "[26]", "result": 2.06, "unit": "L/kg"}]}]}
